# Most compounds without a hit are left out; they make up all but 3.1% or so of the library.
# KCNQ1 block = human KCNQ1 channel inhibition. P51787. CHO-K1 KCNQ1, FluxOR thallium flux fluorescence; active compounds read high. B-score at 10 µM. hit rate 1.3% among 310,000. AID 2642;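 active = compounds whose thallium flux B-score, printed positive for inhibition, exceeds three library SD while starting fluorescence stays within three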;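 note: channel opened by potassium depolarization with thallium stimulus after 20 min compound exposure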
# KCNK9 block = blocks the human KCNK9 two-pore domain potassium channel; hit rate 1.2% among 310,000; Q9NPC2; B-score at 10 µM; AID 488922; HEK293 KCNK9, FluxOR thallium flux fluorescence; active compounds read low;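 active = ratio B-score over 3 SD below the library mean, with starting fluorescence within 5 SD of its mean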;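 note: negative B-score means less thallium flux so channel inhibition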
# KCNK3 block = human KCNK3 channel inhibition, primary screen | O14649 | hit rate 0.84% among 340,000 | B-score at 10 µM | CHO-KCNK3 thallium flux, FluxOR fluorescence; active compounds read low;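 active = B-score under library mean minus 4 SD, starting fluorescence ratio at most library mean plus 5 SD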;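 note: more negative B-score means stronger inhibition of thallium flux through KCNK3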
# Target sequence (O14649 whole entry, looked up): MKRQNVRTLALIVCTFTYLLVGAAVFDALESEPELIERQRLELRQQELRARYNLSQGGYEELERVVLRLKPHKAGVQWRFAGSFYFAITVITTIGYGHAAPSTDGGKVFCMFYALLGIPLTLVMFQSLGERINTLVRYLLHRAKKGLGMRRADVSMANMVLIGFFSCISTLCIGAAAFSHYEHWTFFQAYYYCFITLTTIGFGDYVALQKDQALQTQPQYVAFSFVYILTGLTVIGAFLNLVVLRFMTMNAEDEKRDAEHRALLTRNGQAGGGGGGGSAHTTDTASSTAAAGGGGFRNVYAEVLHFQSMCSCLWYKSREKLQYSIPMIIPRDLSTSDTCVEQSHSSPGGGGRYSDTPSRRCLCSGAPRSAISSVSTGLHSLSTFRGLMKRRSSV
# hERG rescue = shields human hERG channel from block by proarrhythmic agents; Q12809; CHO-hERG, FluxOR thallium flux, dofetilide IC70 present; activation (rescue from dofetilide block), less the hit threshold, % at 10 µM; hit rate 0.51% among 310,000;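 active = activation above the mean of controls blocked by dofetilide plus 5 SD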;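 note: thallium influx through hERG after potassium depolarization seen as dye fluorescence rise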
# KCNQ1 act = potentiates or activates the human KCNQ1 potassium channel. P51787. CHO-K1 KCNQ1, thallium flux FluxOR fluorescence; active compounds read high. B-score at 10 µM. hit rate 0.35% among 310,000;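 active = fluorescence ratio B-score, a plate-corrected score, at least three library SD, with initial intensity B-score within 5 SD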
#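 assay system = CHO-K1 cells stably expressing KCNQ1 | medium = assay buffer, equal DMSO in all wells | timing = 37 °C overnight plating, 90-min dark dye load, 20-min compound pretreatment | measured by = kinetic FluxOR thallium fluorescence, 10-s 1-Hz baseline, 110-s post-stimulus read | measure = fluorescence change relative to baseline, converted to B score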
# The depositor's hits bear a star; i = inactive; . = no result shown.
SMILES,KCNQ1 block,KCNK9 block,KCNK3 block,hERG rescue,KCNQ1 act
COC(=O)c1ccc(CNC(=O)c2ccc(S(=O)(=O)N3CCCC(C)C3)cc2)cc1 (stereo not drawn),.,.,i,.,.
O=C1NC(=Nc2ccccc2Cl)S/C1=C\c1cccc([N+](=O)[O-])c1O,6*,i,i,-13.3,i
Cc1ccc(S(=O)(=O)N(C)C)cc1NC(=S)Nc1cccc2ccccc12,i,-7.13*,i,-5.1,i
CCOC(=O)c1c(C)[nH]c(C(=O)COC(=O)CCNS(=O)(=O)c2ccc(NC(C)=O)cc2)c1C,.,.,i,.,.
O=C(CC(=O)c1ccccc1)CC(O)(C=Cc1ccccc1)c1ccccc1 (stereo not drawn),.,.,-9.09*,.,.
Cc1cc(C)nc(Sc2c(C)n[nH]c2C)n1,i,i,i,5.1*,i
O=C(NC1CCN(Cc2ccccc2)CC1)C1CCN(S(=O)(=O)c2cccc3nsnc23)CC1,i,i,i,-6.0,i
Cc1cc(-c2ccccc2)nc(N/N=C/c2cccnc2)n1,i,i,i,-15.1,i
COc1ccccc1N1C(=O)C2C(C(=O)c3ccccc3)=NN(c3ccccc3)C2C1=O (stereo not drawn),6*,i,i,-0.1,i
CCCCOc1ccc(-c2nnn(C(C)C(=O)OCC)n2)cc1 (stereo not drawn),i,-7.22*,i,-3.1,i
C=CCn1c(COc2ccccc2)nnc1SC(C)C(=O)N/N=C/c1cc(Cl)ccc1O (stereo not drawn),7*,i,i,-12.9,i
CC(C)CCN1C(=O)c2ccc(C(=O)Nc3cc(C(=O)O)cc(C(=O)O)c3)cc2C1=O,i,i,i,-4.5,i
Cc1csc(NC(=S)NC(=O)c2ccccc2)n1,i,i,i,4.7*,i
COCCCN1C(=O)C(=O)/C(=C(/O)c2ccc(S(=O)(=O)N3CCOCC3)cc2)C1c1ccc(OC)cc1 (stereo not drawn),i,i,i,-3.6,i
CCOC(=O)C1=C(C)N(c2ccccc2)C(=O)/C1=C\c1ccc(O)c(OC)c1,i,-6.76*,i,-4.9,i
COc1cc(NCCCNC(C)C)c2nccc(C)c2c1,.,.,i,.,.
COc1ccc(S(=O)(=O)Nc2c(C)nc3nc[nH]n3c2=O)cc1,i,i,i,-3.5,i
S=C(N/N=C/c1ccccc1Cl)Nc1ccccc1,i,i,i,-3.8,i
CCN1CCN(Cc2cc(=O)oc3cc4c(cc23)CCC4)CC1,8*,i,i,-25.0,i
Cc1ccc(-c2ccc(/C=N/NC(=O)c3ccccc3O)o2)cc1,i,i,.,-8.4,8*
Cc1ccc(Nc2cc(C)nn2-c2nc(C)cc(=O)[nH]2)cc1,i,i,i,20.4*,32*
CC(C)(C)NCC(O)COc1ccccc1C(C)(C)C (stereo not drawn),i,i,i,-11.1,8*
COc1ccc(-c2sc(NC(C)=O)nc2-c2ccccc2)cc1,i,i,i,-7.6,i
Cc1ccc(OCCC(=O)OCC(=O)Nc2ccc(C)c(S(=O)(=O)N3CCOCC3)c2)cc1,.,.,i,.,.
COC(=O)c1cc(S(=O)(=O)Nc2ccc(C)cn2)c[nH]1,i,i,i,-4.2,i
SMILES,KCNQ1 block,KCNK9 block,KCNK3 block,hERG rescue,KCNQ1 act
CCOC(=O)N1CCN(C(=O)c2cc(-c3ccc(OCC)cc3)nc3ccccc23)CC1,i,i,i,-19.4,i
CC1Cc2ccccc2N1S(=O)(=O)c1cccc(C(=O)N2Cc3ccccc3CC2C(N)=O)c1 (stereo not drawn),.,.,i,.,.
COc1ccc(-c2nc(CS(=O)CC(=O)NCc3ccc(Cl)cc3)c(C)o2)cc1OC (stereo not drawn),i,i,i,-13.4,i
C=CCn1c(=O)c(C(=O)NCCc2ccccc2)c(O)c2ccccc21,6*,i,i,-3.0,i
CC(Sc1nc2ncc(Cl)cc2[nH]1)C(=O)NC1(C#N)CCCCC1 (stereo not drawn),.,.,i,.,.
COc1ccc(C2=NOC(C(=O)Nc3ccc4c(c3)OCCO4)C2)c(OC)c1 (stereo not drawn),i,i,i,-7.5,i
Oc1ccc(Nc2nc(NCC3CCCO3)c3ccccc3n2)cc1 (stereo not drawn),i,i,i,-16.9,i
NC(=O)C1Cc2ccccc2CN1C(=O)c1cc(C2CC2)nn1-c1ccccc1 (stereo not drawn),.,.,i,.,.
COc1ccccc1Cn1c(/C=C/c2ccccc2)nc2ccccc21,i,-7*,i,-7.1,i
Cc1ccc(-c2nnc(N3CCC(C)CC3)c3ccccc23)cc1,i,i,i,-12.7,i
COc1ccc(OCC(O)Cn2c(=N)n(Cc3ccccc3)c3ccccc32)cc1 (stereo not drawn),i,i,i,-20.4,i
CC(C)COc1ccc(-c2nn(-c3ccccc3)cc2C(=O)Nc2nccs2)cc1,i,i,i,14.2*,9*
O=[N+]([O-])c1cccc(/C=C/c2nc3ccc([N+](=O)[O-])cc3[nH]2)c1,9*,i,i,-35.1,i
O=C(COc1ccccc1)NC(=S)N1CCc2ccccc21,i,i,i,4.9*,10*
O=C(/C=C/c1cccc([N+](=O)[O-])c1)NCCSCc1cccc(Cl)c1,i,-7.7*,i,-11.2,i
COc1ccc(OC)c(-c2csc(NC(=O)CSc3ccc([N+](=O)[O-])cc3)n2)c1,7*,i,i,-15.4,i
O=C(O/N=C1\CCCCC1c1ccc([N+](=O)[O-])cc1[N+](=O)[O-])c1c(F)cccc1F (stereo not drawn),i,i,i,-10.0,i
CCNC(=S)N1CCN(c2nc(CC)nc3sc4c(c23)CCCC4)CC1,i,i,-11.6*,-14.0,i
CCOc1cc(CNc2ccccc2)cc(Br)c1OCc1ccccc1F,i,-7.64*,i,-6.3,i
Cc1ccccc1-c1nn(-c2ccc(F)cc2F)cc1CNC1CC1,i,i,i,-5.4,i
COc1ccc(/C=N/NC(=O)c2ccc(C)cc2)cc1CN1CCN(c2ccc(F)cc2)CC1,i,i,i,-18.6,i
O=C(Nc1ccc(F)cc1)c1ccc2snnc2c1,i,i,i,-2.4,i
O=C(NC(Nc1nc2ccc([N+](=O)[O-])cc2s1)(C(F)(F)F)C(F)(F)F)c1cccnc1,12*,i,i,-16.8,i
COc1cc(OC)c(C(=O)OCC(=O)Nc2nnc(-c3ccccc3)o2)cc1OC,.,.,i,.,.
CN1C(=O)Cc2cc(S(=O)(=O)N3CCN(c4ccc(Cl)cc4)CC3)ccc21,i,i,i,-4.4,i
COc1cc(S(=O)(=O)Nc2cccnc2)ccc1Cl,i,i,i,-10.2,i

# Screening data as filed in PubChem BioAssay.
